From ChEMBL document CHEMBL1124012, “Synthesis of sulfur-containing analogues of bestatin. Inhibition of aminopeptidases by alpha-thiolbestatin analogues” (J Med Chem, 1988)
pKi: −log10 of the molar value.

Key:
[1] = biological target: T1, Aminopeptidase N (Sus scrofa, UniProt P15145); assay: Inhibitory activity against Aminopeptidase M
T1 sequence (P15145 whole entry): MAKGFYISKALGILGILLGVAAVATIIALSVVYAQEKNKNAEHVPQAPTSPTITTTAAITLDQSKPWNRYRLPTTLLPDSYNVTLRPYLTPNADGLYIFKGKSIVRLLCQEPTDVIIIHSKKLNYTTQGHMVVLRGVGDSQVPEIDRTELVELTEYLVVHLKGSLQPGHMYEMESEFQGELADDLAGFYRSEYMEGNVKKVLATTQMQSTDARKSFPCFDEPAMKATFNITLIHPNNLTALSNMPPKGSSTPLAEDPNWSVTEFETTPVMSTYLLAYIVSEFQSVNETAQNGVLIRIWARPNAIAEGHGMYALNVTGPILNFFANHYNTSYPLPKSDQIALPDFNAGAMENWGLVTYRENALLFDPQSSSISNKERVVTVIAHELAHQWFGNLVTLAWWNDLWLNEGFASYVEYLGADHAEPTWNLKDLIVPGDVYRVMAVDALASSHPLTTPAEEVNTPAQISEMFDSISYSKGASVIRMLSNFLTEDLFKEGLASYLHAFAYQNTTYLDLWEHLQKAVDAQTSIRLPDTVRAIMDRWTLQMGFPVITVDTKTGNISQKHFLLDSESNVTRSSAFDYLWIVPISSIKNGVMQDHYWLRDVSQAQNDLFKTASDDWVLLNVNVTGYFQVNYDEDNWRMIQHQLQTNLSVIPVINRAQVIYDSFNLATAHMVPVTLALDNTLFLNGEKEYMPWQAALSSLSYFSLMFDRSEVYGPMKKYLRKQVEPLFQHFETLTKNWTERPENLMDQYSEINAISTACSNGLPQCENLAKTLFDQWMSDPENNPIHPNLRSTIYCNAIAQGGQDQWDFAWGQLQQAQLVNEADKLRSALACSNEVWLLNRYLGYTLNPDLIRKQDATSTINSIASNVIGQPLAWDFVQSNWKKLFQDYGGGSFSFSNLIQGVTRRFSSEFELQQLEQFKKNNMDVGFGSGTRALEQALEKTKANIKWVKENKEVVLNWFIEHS

[2] = biological target: Cytosol aminopeptidase (Homo sapiens, UniProt P28838); assay: Inhibitory activity against Leucine aminopeptidase; parameters: species or system Streptomyces olivoreticuli
Chain of Cytosol aminopeptidase (P28838 whole entry): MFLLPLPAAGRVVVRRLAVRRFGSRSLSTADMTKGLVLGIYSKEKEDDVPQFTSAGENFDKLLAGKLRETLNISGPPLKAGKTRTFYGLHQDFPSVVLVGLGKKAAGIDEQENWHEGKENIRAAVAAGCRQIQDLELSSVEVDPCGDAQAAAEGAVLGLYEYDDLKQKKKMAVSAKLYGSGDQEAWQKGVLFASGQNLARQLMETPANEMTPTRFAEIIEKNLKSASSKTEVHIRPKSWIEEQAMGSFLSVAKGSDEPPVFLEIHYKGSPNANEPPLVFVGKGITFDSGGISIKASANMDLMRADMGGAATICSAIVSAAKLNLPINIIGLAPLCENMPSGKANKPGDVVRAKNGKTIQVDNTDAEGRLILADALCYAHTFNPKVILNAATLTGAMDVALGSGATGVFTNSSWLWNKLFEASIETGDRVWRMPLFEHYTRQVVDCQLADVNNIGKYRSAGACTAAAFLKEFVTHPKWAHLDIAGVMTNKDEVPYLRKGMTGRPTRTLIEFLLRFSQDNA
Method in brief: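 Cytosolic leucine aminopeptidase, converted to Zn/Mg form by 4 h at 37 °C in 10 mM HEPES pH 8.0 with 5 mM MgSO4 and 1 M KCl. Assayed at 25 °C in 0.1 M Tris pH 8.5 with 5 mM MgCl2, enzyme 5 nM (1 nM for very tight binders).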

[3] = biological target: T2, Aminopeptidase B (Rattus norvegicus, UniProt O09175); assay: Inhibitory activity against aminopeptidase B
T2 sequence (O09175 whole entry): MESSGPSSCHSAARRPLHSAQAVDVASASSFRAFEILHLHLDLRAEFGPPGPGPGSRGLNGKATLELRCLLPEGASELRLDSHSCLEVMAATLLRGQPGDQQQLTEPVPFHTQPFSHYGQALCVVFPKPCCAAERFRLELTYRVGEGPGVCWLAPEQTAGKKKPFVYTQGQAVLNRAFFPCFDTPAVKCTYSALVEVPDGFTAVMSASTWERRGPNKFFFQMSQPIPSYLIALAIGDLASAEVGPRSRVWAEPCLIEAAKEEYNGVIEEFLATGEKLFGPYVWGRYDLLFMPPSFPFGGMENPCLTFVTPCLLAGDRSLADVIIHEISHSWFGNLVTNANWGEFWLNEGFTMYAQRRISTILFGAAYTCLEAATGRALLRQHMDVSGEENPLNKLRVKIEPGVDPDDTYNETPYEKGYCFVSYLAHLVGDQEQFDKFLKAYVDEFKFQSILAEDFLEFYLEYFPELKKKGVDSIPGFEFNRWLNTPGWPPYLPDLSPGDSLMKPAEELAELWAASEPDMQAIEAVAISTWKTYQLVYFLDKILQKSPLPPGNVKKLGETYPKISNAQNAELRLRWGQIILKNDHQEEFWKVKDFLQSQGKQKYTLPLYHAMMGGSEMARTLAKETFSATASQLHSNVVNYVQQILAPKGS
Method in brief: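 Aminopeptidase B at an estimated 4.6 nM, diluted 10-fold for tight binders, in 0.1 M PIPES pH 7.0 with 0.2 M NaCl and 1 mM DTT, 25 °C. Substrate was L-arginine p-nitroanilide, used near Km, with hydrolysis read at 405 nm. Where slow binding appeared, enzyme and inhibitor were preincubated 10–20 min before substrate was added.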

SMILES	pKi [1]	pKi [2]	pKi [3]
CC(C)CCNC(=O)[C@H](S)[C@@H](N)Cc1ccccc1	4.49	4.59	4.45
CC(C)C[C@@H](N)CO	< 3.00	< 3.00	< 3.00
CC(C)C[C@H](NC(=O)[C@@H](S)[C@H](N)Cc1ccccc1)C(=O)O [listing 1 of 2 here]	5.04	6.00	8.19
CC(C)CCNC(=O)[C@@H](S)[C@H](N)Cc1ccccc1	5.31	4.78	5.40
CC(C)C[C@H](/N=C(\S)[C@@H](O)[C@H](N)Cc1ccccc1)C(=O)O	4.39	6.48	5.62
CC(C)C[C@H](N)C(C)S (some centres undefined)	5.22	< 3.30	5.15
CC(C)C[C@H](NC(=O)[C@@H](O)[C@H](N)Cc1ccccc1)C(=O)O [UBENIMEX]			7.22
CC(C)C[C@H](NC(=O)[C@@H](S)[C@H](N)Cc1ccccc1)C(=O)O [listing 2 of 2 here]	5.36	6.26	8.34
CC(C)CCNC(=O)[C@@H](O)[C@H](N)Cc1ccccc1	4.70	6.29	4.41
CC(C)C[C@H](N)C(C)O (some centres undefined)	3.45	3.29	< 3.70
CC(C)CC/N=C(\S)[C@@H](O)[C@H](N)Cc1ccccc1	3.15	5.36	< 3.00
CC(C)C[C@@H](N)CS	7.70	3.35	6.89
COC(=O)C(O)[C@H](N)Cc1ccccc1 (some centres undefined)	3.00	4.48	< 3.00
NCCCC[C@@H](N)CO			4.00
COC(=O)C(S)[C@H](N)Cc1ccccc1 (some centres undefined)	3.51	3.52	3.80
NCCCC[C@@H](N)CS	6.96	< 3.00	9.04
